Measured values reported in ChEMBL document CHEMBL2057141, “Imidazolopiperazines: lead optimization of the second-generation antimalarial agents” (J Med Chem, 2012).

How the values were obtained:
Plasmodium berghei [1] = test: Antimalarial activity against Plasmodium berghei ANKA expressing GFP infected in po dosed NMRI mouse assessed as reduction of parasite level in blood administered 24 hrs post infection measured after 72 hrs post infection by flow cytometry; type: functional
[2] = Metabolic stability in human liver microsomes assessed as hepatic extraction ratio by LC/MS/MS analysis in presence of CYP; type: ADME, Microsome
Outline: (§1)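 Liver microsomes (human, mouse, rat). Compound depletion followed by LC/MS/MS. Loss of parent used to derive in vitro half-life and hepatic extraction ratio.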

Plasmodium berghei [3] = test: Antimalarial activity against Plasmodium berghei ANKA expressing GFP infected in NMRI mouse assessed as reduction of parasite level in blood at 30 mg/kg, po administered 24 hrs post infection measured after 72 hrs post infection by flow cytometry; type: functional; parameters: scale not given: the % may be the effect or the level left
Outline: (§2)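 Female NMRI mice (20–22 g, n=3) are infected i.v. with 2×10^7 P. berghei GFP ANKA-infected erythrocytes. Oral compound in 75% PEG300/25% D5W is given at 10 mL/kg, once at 24 h or daily at 24/48/72 h post-infection. Parasitemia is read by flow cytometry at 72 h (single dose) or 96 h (triple dose). Activity is % reduction of mean parasitemia versus untreated controls.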

[4] = Half life in Balb/c mouse at 5 mg/kg, iv; type: ADME, organism-based; parameters: dose 5 mg/kg, route intravenous; conditions: in vivo
Outline: (§3)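 Male Balb/c mice (n = 3 per group). Compound as a 2.5 mg/mL solution in PEG300/D5W 3:1, filtered. Given by lateral tail vein at 5 mg/kg (2 mL/kg) or orally at 20 mg/kg (8 mL/kg). Six serial 50 μL retro-orbital blood samples to 24 h, heparinized plasma. Plasma extracted with acetonitrile:methanol 3:1 with internal standard, LC-MS/MS. Noncompartmental analysis; F = AUCpo×dose_iv/AUCiv×dose_po.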

[5] = Tmax in Balb/c mouse at 20 mg/kg, po; type: ADME, organism-based; parameters: dose 20 mg/kg, route oral; conditions: in vivo; outline: as §3
[6] = Clearance in Balb/c mouse plasma at 5 mg/kg, iv; type: ADME, organism-based; parameters: dose 5 mg/kg, route intravenous; outline: as §3
[7] = (§4) Cmax in Wistar rat at 10 mg/kg, po; type: ADME, organism-based; parameters: dose 10 mg/kg, route oral; conditions: Wistar, in vivo
Outline: (§5)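 Rat snapshot PK: two Wistar rats dosed orally at 10 mg/kg, formulated at 2.5 mg/mL in 75% PEG300/25% D5W. Blood (100 μL) taken at 0.5, 1, 3 and 5 h post dose. Plasma pooled by sampling time, then analysed by LC-MS/MS.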

Mus musculus [8] = test: Oral bioavailability in Balb/c mouse at 20 mg/kg; type: ADME, organism-based; conditions: in vivo; outline: as §3
Plasmodium falciparum [9] = test: Antimalarial activity against Plasmodium falciparum W2 after 72 hrs by SYBR green fluorescence assay; type: functional, organism-based; conditions: W2, 72 h
Outline: (§6)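 P. falciparum grown in O+ erythrocytes, screened in medium without human serum plus 0.5% Albumax II. Twelve-point half-log dilutions up to 10 μM final. 0.3% parasitemia, 2.5% hematocrit; 72 h at 37 °C under low-oxygen gas. Lysis buffer with SYBR Green added, 24 h at 25 °C, fluorescence read at 485/530 nm.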

[10] = AUC (0 to 5 hrs) in Wistar rat at 10 mg/kg, po; type: ADME, organism-based; parameters: dose 10 mg/kg, route oral; conditions: plasma
Mus musculus [11] = test: AUC (0 to 24 hrs) in Balb/c mouse at 20 mg/kg, po; type: ADME, organism-based, Plasma; parameters: time < 24 hr, dose 20 mg/kg, route oral; conditions: in vivo; outline: as §3
[12] = Metabolic stability in rat liver microsomes assessed as hepatic extraction ratio by LC/MS/MS analysis in presence of CYP; type: ADME, Microsome; outline: as §1
[13] = Apparent permeability across apical to basolateral side in human Caco2 cells by LC/MS analysis; type: ADME, cell-based; conditions: Caco-2
Outline: (§7)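 Caco-2 monolayers in 96-well format. Compound measured in apical and basolateral chambers by LC/MS, giving Papp in the A–B and B–A directions. Values reported in cm/s × 10⁶.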

Plasmodium falciparum [14] = test: Antimalarial activity against Plasmodium falciparum 3D7 after 72 hrs by SYBR green fluorescence assay; type: functional, organism-based; conditions: 3D7, 72 h; outline: as §6
[15] = Half life in Balb/c mouse at 20 mg/kg, po; type: ADME, organism-based; parameters: dose 20 mg/kg, route oral; conditions: in vivo; outline: as §3
Plasmodium berghei [16] = test: Antimalarial activity against Plasmodium berghei ANKA expressing GFP infected in NMRI mouse assessed as reduction of parasite level in blood at 100 mg/kg, po administered 24 hrs post infection measured after 72 hrs post infection by flow cytometry; type: functional; parameters: scale not given: the % may be the effect or the level left; outline: as §2
Plasmodium berghei [17] = test: Antimalarial activity against Plasmodium berghei ANKA expressing GFP infected in NMRI mouse assessed as reduction of parasite level in blood at 30 mg/kg, po administered 24 hrs post infection qd for 3 days measured after 96 hrs post infection by flow cytometry; type: functional; parameters: scale not given: the % may be the effect or the level left; outline: as §2
Mus musculus [18] = test: AUC (0 to 24 hrs) in Balb/c mouse at 5 mg/kg, iv; type: ADME, organism-based, Plasma; parameters: time < 24 hr, dose 5 mg/kg, route intravenous; conditions: in vivo; outline: as §3
Plasmodium berghei [19] = test: Antimalarial activity against Plasmodium berghei ANKA expressing GFP infected in NMRI mouse assessed as increase of mouse survival at 100 mg/kg, po administered 24 hrs post infection (reference value: 6 to 7 days); type: functional
[20] = Apparent permeability across basolateral to apical side in human Caco2 cells by LC/MS analysis; type: ADME, cell-based; conditions: Caco-2; outline: as §7
[21] = Permeability of the compound by PAMPA; type: ADME
Outline: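 PAMPA in 96-well filter plates. Permeated compound quantified by UV absorbance at 260–290 nm. Reported as percentage absorbed.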

[22] = Volume of distribution in Balb/c mouse at 5 mg/kg, iv; type: ADME, organism-based; parameters: dose 5 mg/kg, route intravenous; conditions: in vivo; outline: as §3
[23] = Cmax in Balb/c mouse at 20 mg/kg, po; type: ADME, organism-based; parameters: dose 20 mg/kg, route oral; conditions: in vivo; outline: as §3
[24] = biological target: Voltage-gated inwardly rectifying potassium channel KCNH2 (Homo sapiens, UniProt Q12809); test: Inhibition of human ERG channel expressed in CHO cells by patch clamp assay; type: cell-based
Plasmodium berghei [25] = test: Antimalarial activity against Plasmodium berghei ANKA expressing GFP infected in NMRI mouse assessed as increase of mouse survival at 30 mg/kg, po administered 24 hrs post infection qd for 3 days (reference value: 6 to 7 days); type: functional
[26] = Metabolic stability in mouse liver microsomes assessed as hepatic extraction ratio by LC/MS/MS analysis in presence of CYP; type: ADME, Microsome; outline: as §1
Rattus norvegicus [27] = test: Dose normalized AUC (0 to 5 hrs) in Wistar rat at 10 mg/kg, po; type: ADME, organism-based; parameters: dose 10 mg/kg, route oral; conditions: in vivo; outline: as §5
Plasmodium berghei [28] = test: Antimalarial activity against Plasmodium berghei ANKA expressing GFP infected in NMRI mouse assessed as increase of mouse survival at 30 mg/kg, po administered 24 hrs post infection (reference value: 6 to 7 days); type: functional
Rattus norvegicus [29] = test: as §4; type: ADME, organism-based; parameters: dose 10 mg/kg, route oral; conditions: in vivo, BLD = below limit of detection; outline: as §5
[30] = Metabolic stability in mouse liver microsomes assessed as hepatic extraction ratio by LC/MS/MS analysis; type: ADME, Microsome; outline: as §1

Voltage-gated inwardly rectifying potassium channel KCNH2, sequence (Q12809 whole entry): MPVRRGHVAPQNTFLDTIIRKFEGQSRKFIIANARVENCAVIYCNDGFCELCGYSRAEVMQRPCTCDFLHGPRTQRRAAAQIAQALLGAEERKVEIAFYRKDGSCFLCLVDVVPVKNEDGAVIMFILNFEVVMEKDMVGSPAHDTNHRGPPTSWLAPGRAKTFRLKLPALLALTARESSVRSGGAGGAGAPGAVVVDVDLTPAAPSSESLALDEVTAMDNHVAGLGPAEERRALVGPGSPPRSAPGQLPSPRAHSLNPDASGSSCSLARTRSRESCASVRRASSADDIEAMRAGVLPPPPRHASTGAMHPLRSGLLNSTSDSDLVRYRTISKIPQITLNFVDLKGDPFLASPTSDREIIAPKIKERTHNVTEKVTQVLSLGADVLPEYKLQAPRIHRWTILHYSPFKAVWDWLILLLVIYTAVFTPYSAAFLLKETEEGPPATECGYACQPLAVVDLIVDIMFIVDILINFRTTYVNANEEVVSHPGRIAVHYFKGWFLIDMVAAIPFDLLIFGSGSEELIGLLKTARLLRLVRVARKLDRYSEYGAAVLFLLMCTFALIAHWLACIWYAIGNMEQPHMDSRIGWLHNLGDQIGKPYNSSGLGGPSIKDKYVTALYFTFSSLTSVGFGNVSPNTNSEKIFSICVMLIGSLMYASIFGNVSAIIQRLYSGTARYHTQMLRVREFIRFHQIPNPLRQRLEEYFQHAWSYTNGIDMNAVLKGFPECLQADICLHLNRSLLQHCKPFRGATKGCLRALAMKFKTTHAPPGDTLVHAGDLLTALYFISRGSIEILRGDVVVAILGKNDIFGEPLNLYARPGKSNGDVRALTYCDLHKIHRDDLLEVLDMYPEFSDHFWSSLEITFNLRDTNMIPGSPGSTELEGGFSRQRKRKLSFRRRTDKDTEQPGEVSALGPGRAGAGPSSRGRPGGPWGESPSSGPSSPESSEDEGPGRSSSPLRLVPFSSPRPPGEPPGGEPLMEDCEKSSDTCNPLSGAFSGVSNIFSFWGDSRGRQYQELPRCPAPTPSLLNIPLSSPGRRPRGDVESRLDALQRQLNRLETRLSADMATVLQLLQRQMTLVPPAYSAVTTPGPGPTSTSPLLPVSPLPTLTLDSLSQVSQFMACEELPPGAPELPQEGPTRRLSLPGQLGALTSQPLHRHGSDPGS

Structure (SMILES): CC(C)(N)C(=O)N1CCn2c(nc(-c3ccc(F)cc3)c2Nc2ccc(F)c(F)c2)C1
- ED99 (Plasmodium berghei [1]): 26.5 mg/kg

Structure (SMILES): CC1(C)c2nc(-c3ccc(F)cc3)c(Nc3ccc(F)c(F)c3)n2CCN1C(=O)CN
- hepatic extraction ratio [2]: 0.53
- Activity (Plasmodium berghei [3]): 99%
- half-life [4]: 5.5 h
- Tmax [5]: 3 h
- clearance [6]: 27.5 mL/min/kg
- Cmax [7]: 96.7 nM
- F (Mus musculus [8]): 75%
- EC50 (Plasmodium falciparum [9]): 5 nM
- AUC(0-t) at 4 h [10]: 0.367 µM·h
- AUC (Mus musculus [11]): 21.058 µM·h
- hepatic extraction ratio [12]: 0.69
- Papp A→B [13]: 0.61 ×10⁻⁶ cm/s
- EC50 (Plasmodium falciparum [14]): 4 nM
- half-life [15]: 5.21 h
- Activity (Plasmodium berghei [16]): 99.1%
- Activity (Plasmodium berghei [17]): 99.7%
- AUC (Mus musculus [18]): 7.062 µM·h
- Survival (Plasmodium berghei [19]): 16.7 days
- Papp B→A [20]: 1.3 ×10⁻⁶ cm/s
- permeability [21]: 51.5%
- Vd [22]: 7.5 L/kg
- Cmax [23]: 1720 nM
- IC50 [24]: > 30000 nM
- Survival (Plasmodium berghei [25]): 17 days
- hepatic extraction ratio [26]: 0.46
- AUC/dose (Rattus norvegicus [27]): 0.95 min.ug/ml/(mg/kg)
- Survival (Plasmodium berghei [28]): 15 days

Structure (SMILES): Cc1ccc(Nc2c(-c3ccc(F)cc3)nc3n2CCN(C(=O)C(C)(C)N)C3(C)C)cc1
- half-life [4]: 18 h
- Tmax [5]: 1 h
- clearance [6]: 36.1 mL/min/kg
- Cmax (Rattus norvegicus [29]): BLD
- F (Mus musculus [8]): 107%
- EC50 (Plasmodium falciparum [9]): 4 nM
- AUC (Mus musculus [11]): 32.409 µM·h
- Papp A→B [13]: 3.5 ×10⁻⁶ cm/s
- EC50 (Plasmodium falciparum [14]): 2 nM
- half-life [15]: 14.5 h
- AUC (Mus musculus [18]): 7.607 µM·h
- Survival (Plasmodium berghei [19]): 16.7 days
- Papp B→A [20]: 2.37 ×10⁻⁶ cm/s
- permeability [21]: 99.5%
- Vd [22]: 7.5 L/kg
- Cmax [23]: 1640 nM
- Survival (Plasmodium berghei [28]): 15.3 days

Structure (SMILES): CC1(C)NCCn2c1nc(-c1ccc(F)cc1)c2Nc1ccc(F)cc1
- hepatic extraction ratio [2]: 0.92
- Activity (Plasmodium berghei [3]): 90%
- half-life [4]: 0.8 h
- Tmax [5]: 1 h
- clearance [6]: 25.9 mL/min/kg
- Cmax [7]: 202 nM
- F (Mus musculus [8]): 53%
- EC50 (Plasmodium falciparum [9]): 5 nM
- AUC(0-t) at 4 h [10]: 0.423 µM·h
- hepatic extraction ratio [30]: 0.8
- AUC (Mus musculus [11]): 19.447 µM·h
- hepatic extraction ratio [12]: 0.92
- EC50 (Plasmodium falciparum [14]): 5 nM
- half-life [15]: 2.95 h
- AUC (Mus musculus [18]): 9.09 µM·h
- Survival (Plasmodium berghei [19]): 9.7 days
- permeability [21]: 99.9%
- Vd [22]: 1.2 L/kg
- Cmax [23]: 6400 nM
- Survival (Plasmodium berghei [25]): 12 days
- hepatic extraction ratio [26]: 0.8
- AUC/dose (Rattus norvegicus [27]): 0.9 min.ug/ml/(mg/kg)
- Survival (Plasmodium berghei [28]): 7 days

Structure (SMILES): C[C@H]1[C@H](OC(=O)CCC(=O)O)O[C@@H]2O[C@@]3(C)CC[C@H]4[C@H](C)CC[C@@H]1[C@@]24OO3 [ARTESUNATE]
- Activity (Plasmodium berghei [3]): 95.6%
- Activity (Plasmodium berghei [17]): 99%
- Survival (Plasmodium berghei [19]): 7 days
- Survival (Plasmodium berghei [25]): 12.2 days
- Survival (Plasmodium berghei [28]): 5.8 days

Structure (SMILES): CCN(CC)CCCC(C)Nc1ccnc2cc(Cl)ccc12 (centres undefined) [CHLOROQUINE]
- Activity (Plasmodium berghei [3]): 99.5%
- Activity (Plasmodium berghei [16]): 99.6%
- Activity (Plasmodium berghei [17]): 99.8%
- Survival (Plasmodium berghei [19]): 12.5 days
- Survival (Plasmodium berghei [25]): 13.6 days
- Survival (Plasmodium berghei [28]): 9 days
